Results gathered from unrelated publications.
Protocols differ between the studies behind these lines. pIC50, pKd: −log10 of the molar value.
sapA: sapA (Haemophilus influenzae, UniProt Q4QL73)
USP28: Ubiquitin carboxyl-terminal hydrolase 28 (USP28, Homo sapiens, UniProt Q96RU2)

CNC(=O)c1ccc(-c2cnn3ccc(C(=O)N(C)c4ccc(Cl)c(C(=O)OC)c4)cc23)cc1  pIC50 (TGF-beta receptor type-1 (TGFBR1, Homo sapiens, UniProt P36897); enzyme activity; inhibitor): < 4.52
CCC(C(=O)Nc1cc(NC2CCNCC2)ccc1C)n1cc(Cl)cc2nc(SCc3ccc(F)cc3)nc1-2 (stereo not drawn)  pIC50 (Ubiquitin carboxyl-terminal hydrolase 7 (USP7, Homo sapiens, UniProt Q93009); enzyme activity; inhibitor): < 4.00
COC(=O)c1cc(N(C)C(=O)c2ccn3ncc(-c4ccc(C(=O)O)cc4)c3c2)ccc1Cl  pIC50 (Hepatocyte growth factor receptor (MET, Homo sapiens, UniProt P08581); enzyme activity; inhibitor): < 4.52
C[C@@H](O)[C@H](NC(=O)CNC(=O)[C@H](Cc1ccc(O)cc1)NC(=O)[C@H](CCCNC(=N)N)NC(=O)[C@@H](N)CO)C(=O)O  pKd (sapA; binding): 7.51
CC[C@H](C)[C@H](NC(C)=O)C(=O)N[C@@H](CCC(=O)O)C(=O)N[C@H](C(=O)N[C@H](C=O)CC(=O)O)[C@@H](C)O  pIC50 (Caspase-1 (CASP1, Homo sapiens, UniProt P29466); enzyme activity; inhibitor): 7.56
C[C@@H](O)[C@H](NC(=O)CNC(=O)[C@H](Cc1ccc(O)cc1)NC(=O)[C@H](CO)NC(=O)[C@@H](N)CCCNC(=N)N)C(=O)O  pKd (sapA; binding): 6.86
CCC(C(=O)Nc1cc(NC2COC2)ccc1C)n1cc(Br)cc2nc(SCc3ccc(F)cc3)nc1-2 (stereo not drawn)  pIC50 (USP28; enzyme activity; inhibitor): < 4.00
NCCCC[C@H](NC(=O)[C@@H]1CCCN1)C(=O)N[C@@H](CO)C(=O)N[C@@H](CCC(=O)O)C(=O)N[C@@H](CCC(N)=O)C(=O)O  pKd (sapA; binding): 7.55
CCC(C(=O)Nc1cc(NC2CCNC2)ccc1C)n1cc(Br)cc2nc(SCc3ccc(F)cc3)nc1-2 (stereo not drawn)  pIC50 (USP28; enzyme activity; inhibitor): < 4.00
